Measurements: ChEMBL document CHEMBL4312029, “Structure-activity relationship studies and in vitro and in vivo anticancer activity of novel 3-aroyl-1,4-diarylpyrroles against solid tumors and hematological malignancies” (Eur J Med Chem, 2020)
pIC50: −log10 of the molar value. The source made the active and inactive calls. No cut-off for these calls is given here.

Legend:
HT-29 = assay: Cytotoxicity against human HT-29 cells assessed as reduction in cell viability incubated for 48 hrs by MTT assay; assay type: functional, cell-based; conditions: for pIC50: HT-29, 48 h
KU812 cell line = assay: Cytotoxicity against human KU812 cells expressing IM- sensitive wild type Bcr/Abl assessed as reduction in cell viability incubated for 48 hrs by MTT assay; assay type: functional, cell-based; conditions: KU812, 48 h
KBM5 [1] = assay: Potentiation of NLT-induced apoptotic cell death in human KBM5 cells expressing IM-sensitive wild type Bcr/Abl at 10 nM co-incubated with NLT for 48 hrs by Annexin V-staining based flow cytometry; assay type: functional
Method in brief: (§1)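 KBM5-WT or KBM5-T315I CML cells treated 48 h with 10 nM nilotinib, with or without 10 nM test compound (each agent alone also run). Apoptosis measured by annexin V staining and flow cytometry, read as percentage of apoptotic cells. Triplicate experiments.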

KBM5 [2] = assay: Cytotoxicity against human KBM5 cells expressing IM-resistant Bcr/Abl T315I mutant assessed as reduction in cell viability incubated for 48 hrs by MTT assay; assay type: functional, cell-based; conditions: KBM5, 48 h
[3] = Cytotoxicity against human SK-N-BE cells assessed as reduction in cell viability incubated for 48 hrs by MTT assay; assay type: functional, cell-based
Method in brief: (§2)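 Increasing concentrations applied to glioblastoma and neuroblastoma lines to give dose-response viability curves; cytotoxic IC50 from triplicate experiments. Incubation 48 h, except U343MG at 72 h.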

KBM5 [4] = assay: Induction of apoptotic cell death in human KBM5 cells expressing IM-resistant Bcr/Abl T315I mutant at 10 nM incubated for 48 hrs by Annexin V-staining based flow cytometry; assay type: functional
Method in brief: (§3)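 KBM5-WT and KBM5-T315I cells exposed 48 h to 10 nM test compound alone or combined with 10 nM nilotinib (nilotinib alone as comparator). Apoptotic cells quantified by annexin V staining and flow cytometry; triplicate.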

T-24 [5] = assay: Cytotoxicity against human T24 cells assessed as reduction in cell viability incubated for 48 hrs by MTT assay; assay type: functional, cell-based; conditions: T-24, 48 h
PBMC = assay: Cytotoxicity against human PBMC assessed as cell viability by MTT assay; assay type: cell-based
[6] = Cytotoxicity against human LAMA84-s cells expressing IM-sensitive wild type Bcr/Abl assessed as reduction in cell viability incubated for 48 hrs by MTT assay; assay type: functional, cell-based
MCF7 = assay: Cytotoxicity against human MCF7 cells assessed as reduction in cell growth incubated for 96 hrs by MTT assay; assay type: functional, cell-based; conditions: MCF7, 96 h
Method in brief: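 Growth inhibition of human breast carcinoma cells, reported as IC50; run in duplicate or triplicate.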

HCT-116 = assay: Cytotoxicity against human HCT116 cells assessed as reduction in cell viability incubated for 48 hrs by MTT assay; assay type: functional, cell-based; conditions: for pIC50: HCT-116, 48 h
T98G = assay: Cytotoxicity against human T98G cells assessed as reduction in cell viability incubated for 48 hrs by MTS assay; assay type: functional, cell-based; method in brief: as §2
SW-620 = assay: Cytotoxicity against human SW620 cells assessed as reduction in cell viability incubated for 48 hrs by MTT assay; assay type: functional, cell-based; conditions: for pIC50: SW-620, 48 h
KBM5 [7] = assay: Induction of apoptotic cell death in human KBM5 cells expressing IM-sensitive wild type Bcr/Abl at 10 nM incubated for 48 hrs by Annexin V-staining based flow cytometry; assay type: functional; method in brief: as §3
Tubulin = assay: Inhibition of tubulin polymerization (unknown origin) incubated for 15 mins followed by GTP addition and measured for 20 mins by spectrophotometry; assay type: protein-complex assay, Homo sapiens
Method in brief: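 Tubulin assembly assay with tubulin at 10 µM. IC50 for inhibition of polymerization; run in duplicate or triplicate.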

KBM5 [8] = assay: Potentiation of NLT-induced apoptotic cell death in human KBM5 cells expressing IM-resistant Bcr/Abl T315I mutant at 10 nM co-incubated with NLT for 48 hrs by Annexin V-staining based flow cytometry; assay type: functional; method in brief: as §1
SW480 = assay: Cytotoxicity against human SW480 cells assessed as reduction in cell viability incubated for 48 hrs by MTT assay; assay type: functional, cell-based; conditions: for pIC50: SW480, 48 h
[9] = Cytotoxicity against human SK-N-BE(2)C cells assessed as reduction in cell viability incubated for 48 hrs by MTT assay; assay type: functional, cell-based; method in brief: as §2
Tubulin (Homo sapiens) = Tubulin (Homo sapiens) (UniProt P68371+Q9H4B7+P0DPH7+P68366+Q13509+Q71U36+P04350+Q3ZCM7+P07437+P68363+Q9BQE3+Q6PEY2+Q13885+Q9BVA1+Q9BUF5); assay: Inhibition of [3H]colchicine binding to tubulin (unknown origin) at 5 uM incubated for 10 mins by DEAE-cellulose filter method relative to control; assay type: protein-complex assay
[10] = Cytotoxicity against IM resistant human LAMA84-r cells assessed as reduction in cell viability incubated for 48 hrs by MTT assay; assay type: functional, cell-based
KBM5 [11] = assay: Cytotoxicity against human KBM5 cells expressing IM- sensitive wild type Bcr/Abl assessed as reduction in cell viability incubated for 48 hrs by MTT assay; assay type: functional, cell-based; conditions: KBM5, 48 h
Homo sapiens [12] = organism: Homo sapiens; assay: (§4) Cytotoxicity against human U343MG cells assessed as reduction in cell viability incubated for 72 hrs by MTS assay; assay type: functional, cell-based; method in brief: as §2
[13] = as §4; assay type: functional, cell-based; conditions: U-343MG; method in brief: as §2
U-87 MG = assay: Cytotoxicity against human U87MG cells assessed as reduction in cell viability incubated for 48 hrs by MTS assay; assay type: functional, cell-based, U-87MG ATCC; conditions: for inhibition: U-87MG ATCC; method in brief: as §2
T-24 [14] = assay: Antitumor activity against human T24 cells xenografted in BALB/c nu/nu mouse assessed as reduction in tumor weight at 20 mg/kg, ip administered every 2 days for 40 days and measured on day 40; assay type: functional, organism-based
Method in brief: (§5)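 T24 or ES-2 cells injected on the backs of nude mice; saline-treated control group. Mice euthanized on Day 40, tumors excised, and tumor volume and weight measured.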

T-24 [15] = assay: Antitumor activity against human T24 cells xenografted in BALB/c nu/nu mouse assessed as increase in caspase 3 expression in tumor tissue at 20 mg/kg, ip administered every 2 days for 40 days and measured on day 40 by immunofluorescence analysis; assay type: functional, organism-based
Method in brief: (§6)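 Nude mice bearing back tumors from injected T24 or ES-2 cells, treated versus saline controls. Tumors collected on Day 40 and marker expression in tumor tissue assessed by immunofluorescence staining.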

Homo sapiens [16] = assay: Antitumor activity against human ES2 cells xenografted in BALB/c nu/nu mouse assessed as reduction in tumor volume at 20 mg/kg, ip administered every 2 days for 40 days and measured on day 40; assay type: functional, organism-based; method in brief: as §5
Homo sapiens [17] = assay: Antitumor activity against human ES2 cells xenografted in BALB/c nu/nu mouse assessed as reduction in tumor weight at 20 mg/kg, ip administered every 2 days for 40 days and measured on day 40; assay type: functional, organism-based; method in brief: as §5
T-24 [18] = assay: Antitumor activity against human T24 cells xenografted in BALB/c nu/nu mouse assessed as increase in caspase 9 expression in tumor tissue at 20 mg/kg, ip administered every 2 days for 40 days and measured on day 40 by immunofluorescence analysis; assay type: functional, organism-based; method in brief: as §6
Homo sapiens [19] = assay: Antitumor activity against human ES2 cells xenografted in BALB/c nu/nu mouse assessed as increase in caspase 9 expression in tumor tissue at 20 mg/kg, ip administered every 2 days for 40 days and measured on day 40 by immunofluorescence analysis; assay type: functional, organism-based; method in brief: as §6
Homo sapiens [20] = assay: Antitumor activity against human ES2 cells xenografted in BALB/c nu/nu mouse assessed as increase in Bax expression in tumor tissue at 20 mg/kg, ip administered every 2 days for 40 days and measured on day 40 by immunofluorescence analysis; assay type: functional, organism-based; method in brief: as §6
T-24 [21] = assay: Antitumor activity against human T24 cells xenografted in BALB/c nu/nu mouse assessed as reduction in CD31 expression in tumor tissue at 20 mg/kg, ip administered every 2 days for 40 days and measured on day 40 by immunofluorescence analysis; assay type: functional, organism-based; method in brief: as §6
Homo sapiens [22] = assay: Antitumor activity against human ES2 cells xenografted in BALB/c nu/nu mouse assessed as increase in caspase 3 expression in tumor tissue at 20 mg/kg, ip administered every 2 days for 40 days and measured on day 40 by immunofluorescence analysis; assay type: functional, organism-based; method in brief: as §6
Homo sapiens [23] = assay: Antitumor activity against human ES2 cells xenografted in BALB/c nu/nu mouse assessed as reduction in Bcl2 expression in tumor tissue at 20 mg/kg, ip administered every 2 days for 40 days and measured on day 40 by immunofluorescence analysis; assay type: functional, organism-based; method in brief: as §6
T-24 [24] = assay: Antitumor activity against human T24 cells xenografted in BALB/c nu/nu mouse assessed as reduction in tumor volume at 20 mg/kg, ip administered every 2 days for 40 days and measured on day 40; assay type: functional, organism-based; method in brief: as §5
Homo sapiens [25] = assay: Antitumor activity against human ES2 cells xenografted in BALB/c nu/nu mouse assessed as reduction in Ki67 expression in tumor tissue at 20 mg/kg, ip administered every 2 days for 40 days and measured on day 40 by immunofluorescence analysis; assay type: functional, organism-based; method in brief: as §6
T-24 [26] = assay: Antitumor activity against human T24 cells xenografted in BALB/c nu/numouse assessed as increase in Bax expression in tumor tissue at 20 mg/kg, ip administered every 2 days for 40 days and measured on day 40 by immunofluorescence analysis; assay type: functional, organism-based; method in brief: as §6
T-24 [27] = assay: Antitumor activity against human T24 cells xenografted in BALB/c nu/nu mouse assessed as reduction in Bcl2 expression in tumor tissue at 20 mg/kg, ip administered every 2 days for 40 days and measured on day 40 by immunofluorescence analysis; assay type: functional, organism-based; method in brief: as §6
T-24 [28] = assay: Antitumor activity against human T24 cells xenografted in BALB/c nu/nu mouse assessed as reduction in Ki67 expression in tumor tissue at 20 mg/kg, […] days for 40 days and measured on day 40 by immunofluorescence analysis; assay type: functional, organism-based; method in brief: as §6
Homo sapiens [29] = assay: Antitumor activity against human ES2 cells xenografted in BALB/c nu/nu mouse assessed as reduction in CD31 expression in tumor tissue at 20 mg/kg, ip administered every 2 days for 40 days and measured on day 40 by immunofluorescence analysis; assay type: functional, organism-based; method in brief: as §6

COc1cc(C(=O)c2cn(-c3ccc(N)cc3)cc2-c2ccc(N)cc2)cc(OC)c1OC
inhibition (HT-29): Dose-dependent effect
pIC50 (HT-29): 7.47
pIC50 (KU812 cell line): 8.30
Activity (KBM5 [1]): 50 - 90%
pIC50 (KBM5 [2]): 7.92
pIC50 [3]: 6.52
Activity (KBM5 [4]): Active
pIC50 (T-24 [5]): 7.24
Activity (PBMC): Non-Toxic
pIC50 [6]: 8.10
pIC50 (MCF7): 7.82
inhibition (HCT-116): Dose-dependent effect
pIC50 (HCT-116): 7.39
Emax (T98G): 36.2%
pIC50 (T98G): 7.61 to 7.62
inhibition (T98G): Dose-dependent effect
inhibition (SW-620): Dose-dependent effect
pIC50 (SW-620): 7.21
Activity (KBM5 [7]): Active
pIC50 (Tubulin): 6.42
Activity (KBM5 [8]): 50 - 90%
inhibition (SW480): Dose-dependent effect
pIC50 (SW480): 6.82
pIC50 [9]: 6.83
inhibition (Tubulin (Homo sapiens)): 87%
pIC50 [10]: 8.00
pIC50 (KBM5 [11]): 8.00
inhibition (Homo sapiens [12]): Dose-dependent effect
Emax [13]: 34%
pIC50 [13]: 7.66 to 7.67
Emax (U-87 MG): 31.8%
pIC50 (U-87 MG): 7.32
inhibition (U-87 MG): Dose-dependent effect

COc1cc(C(=O)c2cn(-c3cccc(N)c3)cc2-c2ccc(N)cc2)cc(OC)c1OC
inhibition (HT-29): Dose-dependent effect
pIC50 (HT-29): 7.29
pIC50 (KU812 cell line): 8.10
pIC50 (KBM5 [2]): 7.80
pIC50 [3]: 6.66
inhibition (T-24 [14]): Active
Activity (T-24 [15]): Active
inhibition (Homo sapiens [16]): Active
pIC50 (T-24 [5]): 7.92
inhibition (Homo sapiens [17]): Active
Activity (PBMC): Non-Toxic
pIC50 [6]: 8.00
pIC50 (MCF7): 7.85
Activity (T-24 [18]): Active
inhibition (HCT-116): Dose-dependent effect
pIC50 (HCT-116): 7.57
Emax (T98G): 41.3%
pIC50 (T98G): 7.43 to 7.44
inhibition (T98G): Dose-dependent effect
inhibition (SW-620): Dose-dependent effect
pIC50 (SW-620): 7.55
pIC50 (Tubulin): 6.33
Activity (Homo sapiens [19]): Active
Activity (Homo sapiens [20]): Active
inhibition (T-24 [21]): Active
Activity (Homo sapiens [22]): Active
inhibition (Homo sapiens [23]): Active
inhibition (T-24 [24]): Active
inhibition (Homo sapiens [25]): Active
Activity (T-24 [26]): Active
inhibition (SW480): Dose-dependent effect
pIC50 (SW480): 7.32
pIC50 [9]: 7.25
inhibition (Tubulin (Homo sapiens)): 92%
pIC50 [10]: 7.92
inhibition (T-24 [27]): Active
pIC50 (KBM5 [11]): 7.85
inhibition (Homo sapiens [12]): Dose-dependent effect
Emax [13]: 36.3%
pIC50 [13]: 7.92
inhibition (T-24 [28]): Active
Emax (U-87 MG): 32%
pIC50 (U-87 MG): 7.51
inhibition (U-87 MG): Dose-dependent effect
inhibition (Homo sapiens [29]): Active
